Exocytosis inh: LAMP-1 surface exposure blockers, TALL-104 cells – cell-based, flow cytometry, MLPCN library, primary screen | actives 0.66% (n = 360,000) | TALL-104 LAMP-1 surface exposure; cells stimulated with thapsigargin and PMA | inhibition, % at 10 µM;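 active = inhibition above about 55%, limit read from the data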
T cell modulator: modulators of CD8 T cell-vesicle binding, primary screen, mouse 2C CD8+ T cells, flow cytometry. 2C CD8+ T cell-vesicle binding; stronger effect = lower value. response (vesicle binding), % at 7 µM. actives 0.068% (n = 330,000). AID 2052, 2009;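 active = response, share of CD8 T cells binding vesicles, and their 90th percentile fluorescence all below set limits, cut at about 80% in these data, passing the limit was not always enough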;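 note: values below 100% mean blocked vesicle binding to the CD8+ T cells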
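Also added: QL9-peptide-loaded Drosophila micro-vesicles bearing Ld, ICAM-1 and B7-1; Test system: purified 2C TCR transgenic mouse naive CD8+ T cells; Measured by: cytometric PE anti-B7-1 and Alexa647 anti-CD8 signals after 1% paraformaldehyde fixation; Timing: binding step 1.5 h, 37 °C, antibody labelling 20 min, ice.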
MC4R antag cAMP: MC4R antagonists of cAMP signaling, primary screen, cell-based, TR-FRET, antagonist arm of biased-ligand search | Melanocortin receptor 4 (Homo sapiens), P32245 | MC4R-expressing cells, MTII-stimulated cAMP, LANCE TR-FRET | inhibition, % at 6.5 µM | actives 0.48% (n = 360,000) | AID 540295, 2011;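 active = inhibition above its plate's cutoff, the mean of tested wells on that plate plus 3 SD, cut at about 29% in these data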
Target sequence (P32245 whole entry, looked up): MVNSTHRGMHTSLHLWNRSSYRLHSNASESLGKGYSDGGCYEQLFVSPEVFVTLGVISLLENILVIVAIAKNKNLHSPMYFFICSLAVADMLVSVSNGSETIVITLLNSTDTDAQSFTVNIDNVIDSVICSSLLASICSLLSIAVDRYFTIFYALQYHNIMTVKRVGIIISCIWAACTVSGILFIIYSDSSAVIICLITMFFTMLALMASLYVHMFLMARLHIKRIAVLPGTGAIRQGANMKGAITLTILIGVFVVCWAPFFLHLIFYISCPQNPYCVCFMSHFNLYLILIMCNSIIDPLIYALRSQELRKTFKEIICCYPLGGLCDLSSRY
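Material: U2OS-MC4R stable cell line | Reagent: Melanotan II challenge after compound preincubation | Doses: One concentration, 6.5 µM nominal | Incubation: 30-min compound preincubation, 1-h Melanotan II challenge, 1-h detection, room temperature | Signal: TR-FRET cAMP assay | Replicates: One well per compound, no replicates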
PGE2 EP2 inh: human EP2 receptor antagonists, primary screen, TR-FRET cAMP, C6 glioma cells; C6 glioma cells expressing human EP2; cells stimulated with saturating PGE2; Prostaglandin E2 receptor EP2 subtype (Homo sapiens), P43116; inhibition, % at 25 µM; AID 1422, 2008; actives 0.52% (n = 260,000);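 active = percent inhibition above 40 after rounding to a whole number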;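 note: rat C6 glioma host cells with rolipram phosphodiesterase inhibitor present; the protocol text gives 20 µM as final concentration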
MC4R ag barr: MC4R agonists recruiting beta-arrestin, primary screen, cell-based, luminescence, agonist arm of biased-ligand search; Melanocortin receptor 4 (Homo sapiens), P32245; actives 0.98% (n = 360,000); activation, % at 8.9 µM; U2OS MC4R beta-arrestin complementation; percent of melanotan II response, DMSO zero;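 active = activation above a per-plate cutoff, the mean activation of sample wells on that plate plus 3 SD, cut at about 8% in these data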
EP2 mod: EP2 receptor modulators, cAMP readout, primary screen, cell-based, HTRF cAMP, PGE2 stimulation. actives 0.83% (n = 260,000). AID 940, 2007. EP2-expressing cells, cAMP HTRF FRET, PGE2 co-stimulation. induction, % at 25 µM;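 active = compounds whose cAMP rise, as percent of the full-agonist control response, exceeds 60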;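 note: rat C6 glioma line stably carrying human EP2 under a CMV promoter; the protocol text gives 20 µM as final concentration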
MC4R barr ag: MC4R beta-arrestin agonists, retest, confirmation, cell-based, luminescence, U2OS; AID 602192, 2012; U2OS MC4R beta-arrestin recruitment; scaled DMSO 0%, Melanotan II 100%; actives 31% (n = 2,400); activation, % at 8.9 µM; shares compounds with MC4R ag barr;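 active = mean activation across replicates above the hit cutoff set in the earlier primary screen, cut at about 8% in these data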
MOR-DOR barr ag: agonists of MOR-DOR heterodimerization, counter-screen for MC4R biased agonist project, cell-based, luminescence. shares compounds with MC4R ag barr. U2OS PathHunter beta-arrestin, beta-gal luminescence; percent of deltorphin B response, DMSO zero. activation, % at 9.2 µM. actives 5.8% (n = 2,400);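 active = mean activation across replicates exceeds the hit threshold derived in the earlier primary screen, cut at about 18% in these data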
Large screens that a line does not name were inactive (follow-up assays come after a bar, where shown). Compounds with a hit are over-represented: about 2.6% of the library has one in this group of screens.

CCN=C1SC(CC(=O)Nc2sc3c(c2C#N)CCCC3)C(=O)N1CC (stereo not drawn)	MC4R ag barr 12.4 | MC4R barr ag inactive | MOR-DOR barr ag inactive
Cc1ccc(C)c(-c2cc(C(=O)Nc3cccnc3)c3ccccc3n2)c1	none (no result: PGE2 EP2 inh, EP2 mod)
CCOc1ccc(CNC(=O)Cn2c(=O)c3cccn3c3ccccc32)cc1	MC4R ag barr 22 (no result: PGE2 EP2 inh, EP2 mod) | MC4R barr ag inactive | MOR-DOR barr ag inactive
NNC(=O)CNC(c1ccccc1)c1cc(Br)ccc1N (stereo not drawn)	none
Cc1nn(-c2ccccc2)nc1C(=O)Nc1ccc2[nH]ncc2c1	MC4R ag barr 23.0 | MC4R barr ag 13.1 | MOR-DOR barr ag inactive
COc1ccc(NC(=S)NCCc2c[nH]c3ccc(OC)cc23)c(OC)c1	none
COc1ccc(Cn2c(C)nc3c(c2=O)c2nc4ccccc4nc2n3Cc2ccco2)cc1	MC4R ag barr 11.0 (no result: T cell modulator, PGE2 EP2 inh, EP2 mod) | MC4R barr ag inactive | MOR-DOR barr ag inactive
CN(C)c1ccc(NC(=O)CN2CCN(c3ccc(F)cc3)CC2)cc1	none (no result: PGE2 EP2 inh, EP2 mod)
COc1ccccc1NC(=O)NCc1ccco1	none
COc1cc(C(=O)NC(=S)Nc2ccc(NC(=O)c3ccco3)cc2)cc(OC)c1OC	MC4R ag barr 10.6 | MC4R barr ag inactive | MOR-DOR barr ag inactive
COc1ccc(/C=C2\SC(=S)N(CCCC(=O)Nc3ccc(O)cc3)C2=O)cc1	MC4R ag barr 16.9 | MC4R barr ag 10.3 | MOR-DOR barr ag inactive
O=C(Nc1ccc2nn(-c3ccccc3)nc2c1)c1ccc(Br)o1	MC4R ag barr 13.2 | MC4R barr ag 16.7 | MOR-DOR barr ag inactive
CCOc1ccc(-c2noc(-c3ccncc3)n2)cc1OCC	none
CCN1C(=O)[C@H]2[C@@H](c3ccc(-c4ccc5c(c4)OCO5)c(OC)c3)N[C@@](Cc3ccccc3)(C(=O)OC)[C@H]2C1=O	none (no result: PGE2 EP2 inh, EP2 mod)
Cc1ccccc1-n1c(SCC(=O)NC2CCCC2)nnc1-c1ccccn1	none (no result: Exocytosis inh, T cell modulator, MC4R antag cAMP, MC4R ag barr)
CC(=O)NC(=S)Nc1ccc(NC(=O)COc2ccc(Cl)cc2Cl)cc1	MC4R ag barr 30.6 | MC4R barr ag inactive | MOR-DOR barr ag inactive
COCCNC(=O)C1CCCN(Cc2ccc(C)cc2)CC1 (stereo not drawn)	none (no result: T cell modulator, PGE2 EP2 inh, EP2 mod)
N#Cc1ccccc1OCC(=O)Nc1c(C(=O)C2CC2)oc2ccccc12	MC4R ag barr 22.1 | MC4R barr ag 8.9 | MOR-DOR barr ag inactive
CC1(C)Cc2c(cnn2-c2ccccc2)C(NC(=O)CCc2ccncc2)C1 (stereo not drawn)	none (no result: PGE2 EP2 inh, EP2 mod)
CC(=O)c1ccc(N(C(=O)Cc2cccs2)C(C(=O)NC2CCCC2)c2cccs2)cc1 (stereo not drawn)	none (no result: Exocytosis inh, T cell modulator, MC4R antag cAMP, MC4R ag barr)
CC1(Oc2cccc(F)c2)CCN(Cc2ccc(-c3ccccc3)o2)C1 (stereo not drawn)	MC4R ag barr 10.0 (no result: T cell modulator, PGE2 EP2 inh, EP2 mod) | MC4R barr ag inactive | MOR-DOR barr ag inactive
Cc1nc(Nc2ccc(F)cc2)nc(Nc2ccc(F)cc2)c1[N+](=O)[O-]	MC4R ag barr 13 | MC4R barr ag inactive | MOR-DOR barr ag inactive
O=C(OC(C(=O)NC1CCCCC1)c1ccc(C(F)(F)F)cc1)c1ccco1 (stereo not drawn)	MC4R ag barr 11.2 (no result: PGE2 EP2 inh, EP2 mod) | MC4R barr ag inactive | MOR-DOR barr ag inactive
